Measurements of several laboratories.
Each line is one published result; the experiments were not run side by side.
Organism: Candida albicans
Read-out: microbial growth

CC[C@@H]([C@H](C)O)n1ncn(-c2ccc(N3CCN(c4ccc(OC[C@@H]5CO[C@@](Cn6cncn6)(c6ccc(F)cc6F)C5)cc4)CC3)cc2)c1=O — MIC (ATCC10231; 72 h): < 0.3 µM
CCOC(=O)CON — MIC (SC5314): 32 mg/L
C[C@@H]1[C@H](O)[C@@H](C)/C=C/C=C/C=C/C=C/C=C/C=C/C=C/[C@H](O[C@@H]2O[C@H](C)[C@@H](O)[C@H](N)[C@@H]2O)C[C@@H]2O[C@](O)(C[C@@H](O)C[C@@H](O)[C@H](O)CC[C@@H](O)C[C@@H](O)CC(=O)O[C@H]1C)C[C@H](O)[C@H]2C(=O)O — MIC (broth dilution): 0.25 mg/L
O=C1NN=C(N=Cc2ccccc2O)C1=NNn1c(-c2ccccc2)nc2ccccc2c1=O — MIC (broth dilution): 111 µM
COc1cc(-c2ccccc2)cc(C(C)C#Cc2c(C)nc(N)nc2N)c1 (racemic) — MIC (resazurin): 250 µM
CC1=NN(CNC(=O)c2ccccn2)C(=O)C1=NNn1c(-c2ccccc2)nc2ccccc2c1=O — MIC (broth dilution): 104 µM
O=C(CCCCCCCC[P+](c1ccccc1)(c1ccccc1)c1ccccc1)Nc1ccc(O)c(O)c1.[Br-] — MIC (broth dilution; ATCC90028; 24 h): > 32 mg/L
O=C1NN=C(N=Cc2ccc(O)cc2O)C1=NNn1c(-c2ccccc2)nc2ccccc2c1=O — MIC (broth dilution): 53.5 µM
N=C(N)N1CC=C(c2coc(C(=O)Nc3ccc(C4=CCN(C(=N)N)CC4)c(F)c3)c2)CC1 — MIC (broth dilution; 48 h; clinical isolate): 0.78 mg/L
CC1=NN(CNc2ccc(Cl)cc2)C(=O)C1=NNn1c(-c2ccccc2)nc2ccccc2c1=O — MIC (broth dilution): 51.5 µM
O=C(Cc1ccc(O)c(O)c1)NCCCCCCCC[P+](c1ccccc1)(c1ccccc1)c1ccccc1.[Br-] — MIC (broth dilution; ATCC90028; 24 h): > 32 mg/L
CC1=NN(CNc2ccccc2[N+](=O)[O-])C(=O)C1=NNn1c(-c2ccccc2)nc2ccccc2c1=O — MIC (broth dilution): 50.4 µM
O=C(CCCCCCCCCC[P+](c1ccccc1)(c1ccccc1)c1ccccc1)Nc1cc(O)c(O)c(O)c1.[Br-] — MIC (broth dilution; ATCC90028; 24 h): 8 mg/L
C[C@@H]1[C@H](O)[C@@H](C)/C=C/C=C/C=C/C=C/C=C/C=C/C=C/[C@H](O[C@@H]2O[C@H](C)[C@@H](O)[C@H](N)[C@@H]2O)C[C@@H]2O[C@](O)(C[C@@H](O)C[C@@H](O)[C@H](O)CC[C@@H](O)C[C@@H](O)CC(=O)O[C@H]1C)C[C@H](O)[C@H]2C(=O)O — MIC (ATCC90028): 0.63 mg/L
NOCC(=O)O — MIC (SC5314): 1000 mg/L
O=C(CCCCCCCC[P+](c1ccccc1)(c1ccccc1)c1ccccc1)Nc1cc(O)c(O)c(O)c1.[Br-] — MIC (broth dilution; ATCC90028; 24 h): > 32 mg/L
